The values that follow come from ChEMBL document CHEMBL4351006, “A new exploration towards aminothiazolquinolone oximes as potentially multi-targeting antibacterial agents: Design, synthesis and evaluation acting on microbes, DNA, HSA and topoisomerase IV” (Eur J Med Chem, 2019).

Assay [1] concerns Staphylococcus aureus. Nature of the assay: Antibacterial activity against Staphylococcus aureus ATCC 25923 assessed as reduction in bacterial cell viability incubated for 24 hrs by two fold serial dilution method. The class given is functional. Conditions: ATCC 25923, 24 h. The essentials: (§1)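 Broth two-fold serial dilution run to CLSI guidelines. Chloromycin, norfloxacin and fluconazole served as reference drugs.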

The subject of assay [2] is Staphylococcus aureus. Nature of the assay: Antibacterial activity against methicillin resistant Staphylococcus aureus N315 assessed as reduction in bacterial cell viability incubated for 24 hrs by two fold serial dilution method. The class given is functional. The settings on record: N315, 24 h. The method, boiled down:
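MIC by two-fold serial dilution following CLSI, with chloromycin and norfloxacin as reference drugs.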

A further assay relates to Enterococcus faecalis. Description: Antibacterial activity against Enterococcus faecalis assessed as reduction in bacterial cell viability incubated for 24 hrs by two fold serial dilution method. The class given is functional. The method, boiled down:
as §1

Assay [3] deals with Escherichia coli. Nature of the assay: Antibacterial activity against Escherichia coli assessed as reduction in bacterial cell viability incubated for 24 hrs by two fold serial dilution method. The class given is functional. The method, boiled down: as §1
Assay [4] relates to Candida albicans. Nature of the assay: Antifungal activity against Candida albicans assessed as reduction in fungal cell viability incubated for 24 hrs by two fold serial dilution method. The format is functional. The essentials: as §1
In assay [5] the test system is Staphylococcus aureus. Nature of the assay: Antibacterial activity against Staphylococcus aureus ATCC 29213 assessed as reduction in bacterial cell viability incubated for 24 hrs by two fold serial dilution method. The format is functional. Conditions: ATCC 29213, 24 h. The method, boiled down:
as §1

Another assay concerns Acinetobacter baumannii. Nature of the assay: Antibacterial activity against Acinetobacter baumannii assessed as reduction in bacterial cell viability incubated for 24 hrs by two fold serial dilution method. The format is functional. The essentials:
as §1

The subject of assay [6] is Pseudomonas aeruginosa. Description: Antibacterial activity against Pseudomonas aeruginosa ATCC 27853 assessed as reduction in bacterial cell viability incubated for 24 hrs by two fold serial dilution method. The class given is functional. Conditions: ATCC 27853, 24 h. The essentials: as §1
Assay [7] has as its system Staphylococcus aureus. Description: Antibacterial activity against Staphylococcus aureus assessed as reduction in bacterial cell viability incubated for 24 hrs by two fold serial dilution method. The format is functional. The essentials:
as §1

The test system of a further assay is Candida tropicalis. Nature of the assay: Antifungal activity against Candida tropicalis assessed as reduction in fungal cell viability incubated for 24 hrs by two fold serial dilution method. The format is functional. The essentials:
as §1

Assay [8] concerns Pseudomonas aeruginosa. Nature of the assay: Antibacterial activity against Pseudomonas aeruginosa assessed as reduction in bacterial cell viability incubated for 24 hrs by two fold serial dilution method. The class given is functional. The essentials:
as §1

Assay [9] concerns Escherichia coli. Description: Antibacterial activity against Escherichia coli ATCC 25922 assessed as reduction in bacterial cell viability incubated for 24 hrs by two fold serial dilution method. The settings on record: ATCC 25922, 24 h. The format is functional. The method, boiled down: as §1
A further assay deals with Klebsiella pneumoniae. Nature of the assay: Antibacterial activity against Klebsiella pneumoniae assessed as reduction in bacterial cell viability incubated for 24 hrs by two fold serial dilution method. The class given is functional. The method, boiled down: as §1
Another assay concerns Aspergillus fumigatus. Description: Antifungal activity against Aspergillus fumigatus assessed as reduction in fungal cell viability incubated for 24 hrs by two fold serial dilution method. The class given is functional. The method, boiled down:
as §1

A further assay deals with Candida parapsilosis. Description: Antifungal activity against Candida parapsilosis ATCC 22019 assessed as reduction in fungal cell viability incubated for 24 hrs by two fold serial dilution method. The settings on record: Lodderomyces parapsilosis, ATCC 22019, 24 h.
Assay [10] deals with Candida albicans. Description: Antifungal activity against Candida albicans ATCC 90023 assessed as reduction in fungal cell viability incubated for 24 hrs by two fold serial dilution method. The class given is functional. The settings on record: ATCC 90023, 24 h. The method, boiled down: as §1

Converted amounts (≈) assume the structure as drawn.

The MIC is the smallest concentration in the dilution series that meets the test's criterion for growth inhibition. As for `CCn1cc(-c2csc(N)n2)c(=O)c2cc(N3CCN(C/C(=N/OC)c4ccc(Cl)cc4Cl)CC3)c(Cl)cc21`, the MIC in the assay with Staphylococcus aureus [1] is 422 µM (≈ 256 µg/mL); in the assay on Staphylococcus aureus [2] it was 211 µM (≈ 128 µg/mL); in the assay on Enterococcus faecalis, 211 µM (≈ 128 µg/mL); with Escherichia coli [3] it was 422 µM (≈ 256 µg/mL); in the assay on Candida albicans [4], 422 µM (≈ 256 µg/mL); in the assay on Staphylococcus aureus [5], 211 µM (≈ 128 µg/mL). Also, the minimum inhibitory concentration (MIC) with Acinetobacter baumannii, in the assay with Pseudomonas aeruginosa [6], in the assay with Staphylococcus aureus [7], in the assay with Candida tropicalis, in the assay on Pseudomonas aeruginosa [8] and with Escherichia coli [9] was 422 µM (≈ 256 µg/mL) in each case. In addition, the MIC in the assay with Klebsiella pneumoniae amounted to 422 µM (≈ 256 µg/mL); with Aspergillus fumigatus, 422 µM (≈ 256 µg/mL); in the assay with Candida parapsilosis, 422 µM (≈ 256 µg/mL); in the assay on Candida albicans [10], 845 µM (≈ 512 µg/mL).
Turning to `CCn1cc(-c2csc(N)n2)c(=O)c2cc(F)c(N3CCN(C/C(=N/OC)c4ccc(Cl)cc4Cl)CC3)cc21`, the minimal inhibitory concentration (MIC) in the assay on Staphylococcus aureus [1] amounted to 54 µM (≈ 31.8 µg/mL); with Staphylococcus aureus [2], 434 µM (≈ 256 µg/mL); in the assay with Enterococcus faecalis, 434 µM (≈ 256 µg/mL); in the assay on Escherichia coli [3], 109 µM (≈ 64.3 µg/mL); with Candida albicans [4], 434 µM (≈ 256 µg/mL); with Staphylococcus aureus [5] it was 217 µM (≈ 128 µg/mL). Also, the minimal inhibitory concentration (MIC) in the assay with Acinetobacter baumannii worked out at 54 µM (≈ 31.8 µg/mL); in the assay with Pseudomonas aeruginosa [6], 217 µM (≈ 128 µg/mL); in the assay with Staphylococcus aureus [7] it was 217 µM (≈ 128 µg/mL); in the assay on Candida tropicalis, 54 µM (≈ 31.8 µg/mL); in the assay on Pseudomonas aeruginosa [8] it was 217 µM (≈ 128 µg/mL); in the assay on Escherichia coli [9], 869 µM (≈ 512 µg/mL). Moreover, the MIC in the assay with Klebsiella pneumoniae was found to be 217 µM (≈ 128 µg/mL); with Aspergillus fumigatus, 434 µM (≈ 256 µg/mL); in the assay with Candida parapsilosis, 217 µM (≈ 128 µg/mL); with Candida albicans [10] it was 217 µM (≈ 128 µg/mL).
Consider `CCn1cc(-c2csc(N)n2)c(=O)c2cc(N3CCN(C/C(=N/OC)c4ccc(OC)cc4)CC3)c(Cl)cc21`, for which the minimum inhibitory concentration (MIC) in the assay with Staphylococcus aureus [1], with Staphylococcus aureus [2], in the assay on Enterococcus faecalis, in the assay with Escherichia coli [3], in the assay on Candida albicans [4] and with Staphylococcus aureus [5] was 451 µM (≈ 256 µg/mL) each time. For the same compound, the MIC amounted to 451 µM (≈ 256 µg/mL) in the assay with Acinetobacter baumannii; 451 µM (≈ 256 µg/mL) in the assay with Pseudomonas aeruginosa [6]; 451 µM (≈ 256 µg/mL) in the assay with Staphylococcus aureus [7]; 226 µM (≈ 128 µg/mL) with Candida tropicalis; 451 µM (≈ 256 µg/mL) in the assay with Pseudomonas aeruginosa [8]; 451 µM (≈ 256 µg/mL) in the assay on Escherichia coli [9]. The MIC with Klebsiella pneumoniae worked out at 451 µM (≈ 256 µg/mL); with Aspergillus fumigatus, 451 µM (≈ 256 µg/mL); with Candida parapsilosis, 451 µM (≈ 256 µg/mL); with Candida albicans [10] it was 226 µM (≈ 128 µg/mL).
With `CCn1cc(-c2csc(N)n2)c(=O)c2cc(F)c(N3CCN(C/C(C)=N/OCc4ccc(Cl)cc4Cl)CC3)cc21`, the MIC was determined as 848 µM (≈ 512 µg/mL) with Staphylococcus aureus [1]; 424 µM (≈ 256 µg/mL) in the assay with Staphylococcus aureus [2]; 424 µM (≈ 256 µg/mL) in the assay on Enterococcus faecalis; 424 µM (≈ 256 µg/mL) in the assay with Escherichia coli [3]; 848 µM (≈ 512 µg/mL) in the assay on Candida albicans [4]; 848 µM (≈ 512 µg/mL) in the assay with Staphylococcus aureus [5]. For the same compound, the MIC turned out to be 848 µM (≈ 512 µg/mL) with Acinetobacter baumannii; 848 µM (≈ 512 µg/mL) in the assay on Pseudomonas aeruginosa [6]; 848 µM (≈ 512 µg/mL) with Staphylococcus aureus [7]; 424 µM (≈ 256 µg/mL) in the assay with Candida tropicalis; 848 µM (≈ 512 µg/mL) with Pseudomonas aeruginosa [8]; 848 µM (≈ 512 µg/mL) in the assay on Escherichia coli [9]. The minimum inhibitory concentration (MIC) with Klebsiella pneumoniae turned out to be 848 µM (≈ 512 µg/mL); in the assay on Aspergillus fumigatus, 424 µM (≈ 256 µg/mL); in the assay on Candida parapsilosis, 848 µM (≈ 512 µg/mL); with Candida albicans [10] it was 106 µM (≈ 64 µg/mL).
As for `CCn1cc(-c2csc(N)n2)c(=O)c2cc(F)c(N3CCN(C/C(=N/OC)c4ccc(Cl)cc4)CC3)cc21`, the minimal inhibitory concentration (MIC) in the assay with Staphylococcus aureus [1] worked out at 58 µM (≈ 32.2 µg/mL); in the assay with Staphylococcus aureus [2], 29 µM (≈ 16.1 µg/mL); in the assay on Enterococcus faecalis, 115 µM (≈ 63.8 µg/mL); with Escherichia coli [3] it was 231 µM (≈ 128 µg/mL); with Candida albicans [4] it was 231 µM (≈ 128 µg/mL); in the assay with Staphylococcus aureus [5], 231 µM (≈ 128 µg/mL). Besides, the MIC in the assay with Acinetobacter baumannii came out at 115 µM (≈ 63.8 µg/mL); with Pseudomonas aeruginosa [6], 58 µM (≈ 32.2 µg/mL); in the assay on Staphylococcus aureus [7] it was 231 µM (≈ 128 µg/mL); in the assay on Candida tropicalis, 115 µM (≈ 63.8 µg/mL); in the assay on Pseudomonas aeruginosa [8], 231 µM (≈ 128 µg/mL); in the assay with Escherichia coli [9] it was 461 µM (≈ 256 µg/mL). Further, the minimum inhibitory concentration (MIC) in the assay with Klebsiella pneumoniae was determined as 231 µM (≈ 128 µg/mL); in the assay with Aspergillus fumigatus, 461 µM (≈ 256 µg/mL); in the assay on Candida parapsilosis, 115 µM (≈ 63.8 µg/mL); in the assay on Candida albicans [10], 463 µM (≈ 257 µg/mL).
For `CCn1cc(-c2csc(N)n2)c(=O)c2cc(N3CCN(C/C(C)=N/OC)CC3)c(Cl)cc21`, the minimum inhibitory concentration (MIC) with Staphylococcus aureus [1] is 135 µM (≈ 64.1 µg/mL); with Staphylococcus aureus [2], 67 µM (≈ 31.8 µg/mL); in the assay on Enterococcus faecalis, 135 µM (≈ 64.1 µg/mL); in the assay on Escherichia coli [3], 269 µM (≈ 128 µg/mL); with Candida albicans [4], 539 µM (≈ 256 µg/mL); in the assay on Staphylococcus aureus [5] it was 135 µM (≈ 64.1 µg/mL). For the same compound, the minimal inhibitory concentration (MIC) with Acinetobacter baumannii was found to be 135 µM (≈ 64.1 µg/mL); with Pseudomonas aeruginosa [6] it was 135 µM (≈ 64.1 µg/mL); with Staphylococcus aureus [7], 67 µM (≈ 31.8 µg/mL); in the assay on Candida tropicalis, 269 µM (≈ 128 µg/mL); in the assay with Pseudomonas aeruginosa [8] it was 269 µM (≈ 128 µg/mL); in the assay with Escherichia coli [9], 269 µM (≈ 128 µg/mL). The minimal inhibitory concentration (MIC) was 135 µM (≈ 64.1 µg/mL) in the assay on Klebsiella pneumoniae, 269 µM (≈ 128 µg/mL) with Aspergillus fumigatus, 67 µM (≈ 31.8 µg/mL) in the assay with Candida parapsilosis and 269 µM (≈ 128 µg/mL) in the assay on Candida albicans [10].
In the case of `OC(Cn1cncn1)(Cn1cncn1)c1ccc(F)cc1F` [FLUCONAZOLE], the MIC is 13 µM (≈ 3.98 µg/mL) in the assay with Candida albicans [4]; 26 µM (≈ 7.96 µg/mL) in the assay on Candida tropicalis; 836 µM (≈ 256 µg/mL) in the assay on Aspergillus fumigatus; 13 µM (≈ 3.98 µg/mL) in the assay with Candida parapsilosis; 7 µM (≈ 2.14 µg/mL) in the assay on Candida albicans [10].
